Results taken from paper PMC8207330 (Leukemia research, 2017).
“And” between values parts separate entries of the source, which are not always exact repeats. Equal entries are not always repeated. Where two headings read alike, the source gives them in different places.

Assays:
[1] = system: patients with JAK2^V617F-positive myelofibrosis, essential thrombocythemia, or polycythemia vera; assay: Clinical efficacy; format: in vivo, human
Outline: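 Multicentre, nonrandomised, open-label phase 1 of the oral test compound given once daily in 28-day cycles. 3 + 3 escalation through 30, 60, 120, 240 and 200 mg. A 120 mg lead-in for 14–28 days was followed by 200 or 300 mg, and 120 mg was used for dose confirmation. Response was scored by IWG clinical-improvement criteria, or European LeukemiaNet criteria for PV/ET, with duration counted in cycles. Analysis was descriptive.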

[2] = Pharmacokinetics in patients; format: in vivo, human
[3] = system: patients with JAK2^V617F-positive myelofibrosis, essential thrombocythemia, or polycythemia vera; format: in vivo
[4] = cohort 6, 120 mg (Cycle 1a), N = 8
[5] = cohort 6, 200 mg (Cycle 1b), N = 7
[6] = cohort 7, 120 mg (Cycle 1a), N = 6
[7] = cohort 7, 300 mg (Cycle 1b), N = 5
[8] = cohort L (withdrawn in lead-in phase), 120 mg, N = 1
[9] = cycle 1, cohort 1, 30 mg, N = 3
[10] = cycle 1, cohort 2, 60 mg, N = 3
[11] = cycle 1, cohort 3, 120 mg, N = 10
[12] = cycle 1, cohort 4, 240 mg, N = 3
[13] = cycle 1, cohort 5, 200 mg, N = 3

Cc1cc(Nc2cc(CN3CCOCC3)c3nc(C)c(Cc4ccc(Cl)cc4F)n3n2)n[nH]1 [gandotinib]
partial response ([1]; ET (1 patient enrolled)): One | duration of clinic-hematologic partial response ([1]; PV patients): 3–16 cycles | JAK2^V617F allele burden reduction of ≥50% at any time ([1]; across all cohorts): 5 of 36 | palpable spleen length reduction of ≥ 50% at any time during therapy ([1]; across all cohorts): 20/32 and 20 of 32 | no clinic-hematologic response ([1]; of the 6 patients with PV): 3 patients | clinic-hematologic partial response ([1]; of the 6 patients with PV (2 in cohort 6, 1 in cohort 7)): 3 patients | Vd/F ([2]; human, plasma, oral): 682 L | half-life ([2]; human, plasma, oral): ~6 h | apparent clearance (CL/F) ([2]; mean value, CV of 68): 80.7 L/h | time at which maximum plasma concentration (Cmax) was reached ([2]; on average, after single and multiple doses): 4 h | Patients with ≥ 1 SAE possibly related to study drug ([3]; 30 mg (N = 3)): 0 n% | SAE possibly related: Anemia ([3]; 30 mg (N = 3)): 0 n% | SAE possibly related: Blood creatinine increased ([3]; 30 mg (N = 3)): 0 n% | SAE possibly related: Hyperkalemia ([3]; 30 mg (N = 3)): 0 n% | SAE possibly related: Hyperuricemia ([3]; 30 mg (N = 3)): 0 n% | SAE possibly related: Renal failure, acute ([3]; 30 mg (N = 3)): 0 n% | Patients with ≥ 1 SAE possibly related to study drug ([3]; 60 mg (N = 7)): 0 n% | SAE possibly related: Anemia ([3]; 60 mg (N = 7)): 0 n% | SAE possibly related: Blood creatinine increased ([3]; 60 mg (N = 7)): 0 n% | SAE possibly related: Hyperkalemia ([3]; 60 mg (N = 7)): 0 n% | SAE possibly related: Hyperuricemia ([3]; 60 mg (N = 7)): 0 n% | SAE possibly related: Renal failure, acute ([3]; 60 mg (N = 7)): 0 n% | Patients with ≥ 1 SAE possibly related to study drug ([3]; 120 mg (N = 34)): 0 n% | SAE possibly related: Anemia ([3]; 120 mg (N = 34)): 0 n% | SAE possibly related: Blood creatinine increased ([3]; 120 mg (N = 34)): 0 n% | SAE possibly related: Hyperkalemia ([3]; 120 mg (N = 34)): 0 n% | SAE possibly related: Hyperuricemia ([3]; 120 mg (N = 34)): 0 n% | SAE possibly related: Renal failure, acute ([3]; 120 mg (N = 34)): 0 n% | DLTs observed ([3]; 200 mg): 3 DLTs | Patients with ≥ 1 SAE possibly related to study drug ([3]; 200 mg (N = 15)): 4 (26.7) n% | SAE possibly related: Anemia ([3]; 200 mg (N = 15)): 1 (6.7) n% | SAE possibly related: Blood creatinine increased ([3]; 200 mg (N = 15)): 3 (20.0) n% | SAE possibly related: Hyperkalemia ([3]; 200 mg (N = 15)): 0 (0.0) n% | SAE possibly related: Hyperuricemia ([3]; 200 mg (N = 15)): 1 (6.7) n% | SAE possibly related: Renal failure, acute ([3]; 200 mg (N = 15)): 1 (6.7) n% | Patients with ≥ 1 SAE possibly related to study drug ([3]; 240 mg (N = 3)): 1 (33.3) n% | SAE possibly related: Anemia ([3]; 240 mg (N = 3)): 0 n% | SAE possibly related: Blood creatinine increased ([3]; 240 mg (N = 3)): 1 (33.3) n% | SAE possibly related: Hyperkalemia ([3]; 240 mg (N = 3)): 0 n% | SAE possibly related: Hyperuricemia ([3]; 240 mg (N = 3)): 0 n% | SAE possibly related: Renal failure, acute ([3]; 240 mg (N = 3)): 0 n% | Patients with ≥ 1 SAE possibly related to study drug ([3]; 300 mg (N = 5)): 1 (20.0) n% | SAE possibly related: Anemia ([3]; 300 mg (N = 5)): 0 n% | SAE possibly related: Blood creatinine increased ([3]; 300 mg (N = 5)): 0 n% | SAE possibly related: Hyperkalemia ([3]; 300 mg (N = 5)): 0 n% | SAE possibly related: Hyperuricemia ([3]; 300 mg (N = 5)): 0 n% | SAE possibly related: Renal failure, acute ([3]; 300 mg (N = 5)): 1 (20.0) n% | TEAE: nausea ([3]; 16 of 38 patients, majority grade 1): 42.1% | TEAE: diarrhea ([3]; 21 of 38 patients, majority grade 1): 55.3% | Patients with ≥ 1 SAE possibly related to study drug ([3]; Grade 3 and above, Total): 6 (15.8) n% | SAE possibly related: Anemia ([3]; Grade 3 and above, Total): 1 (2.6) n% | SAE possibly related: Blood creatinine increased ([3]; Grade 3 and above, Total): 1 (2.6) n% | SAE possibly related: Hyperkalemia ([3]; Grade 3 and above, Total): 0 n% | SAE possibly related: Hyperuricemia ([3]; Grade 3 and above, Total): 2 (5.3) n% | SAE possibly related: Renal failure, acute ([3]; Grade 3 and above, Total): 2 (5.3) n% | Patients with ≥ 1 SAE possibly related to study drug ([3]; Grade 4 and above, Total): 2 (5.3) n% | SAE possibly related: Anemia ([3]; Grade 4 and above, Total): 0 n% | SAE possibly related: Blood creatinine increased ([3]; Grade 4 and above, Total): 0 n% | SAE possibly related: Hyperkalemia ([3]; Grade 4 and above, Total): 0 n% | SAE possibly related: Hyperuricemia ([3]; Grade 4 and above, Total): 2 (5.3) n% | SAE possibly related: Renal failure, acute ([3]; Grade 4 and above, Total): 0 n% | SAE possibly related: Renal failure, acute ([3]; Total (N = 38), 2 MF, 1 ET, 1 PV): 4 (10.5) [2 MF, 1 ET, 1 PV] n% | SAE possibly related: Anemia ([3]; Total (N = 38), MF): 1 (2.6) MF n% | SAE possibly related: Blood creatinine increased ([3]; Total (N = 38), MF): 5 (13.2) MF n% | SAE possibly related: Hyperkalemia ([3]; Total (N = 38), MF): 1 (2.6) MF n% | SAE possibly related: Hyperuricemia ([3]; Total (N = 38), MF): 2 (5.3) MF n% | DLT: Blood creatinine increased [3, 4]: 3 (37.5) n (%) | DLT: Hyperkalemia [3, 4]: 0 n (%) | DLT: Hyperuricemia [3, 4]: 0 n (%) | DLT: Renal failure acute [3, 4]: 0 n (%) | Patients with DLT [3, 4]: 3 (37.5) n (%) | DLT: Blood creatinine increased [3, 5]: 3 (42.9) n (%) | DLT: Hyperkalemia [3, 5]: 0 n (%) | DLT: Hyperuricemia [3, 5]: 0 n (%) | DLT: Renal failure acute [3, 5]: 0 n (%) | Patients with DLT [3, 5]: 3 (42.9) n (%) | DLT: Blood creatinine increased [3, 6]: 0 n (%) | DLT: Hyperkalemia [3, 6]: 0 n (%) | DLT: Hyperuricemia [3, 6]: 0 n (%) | DLT: Renal failure acute [3, 6]: 0 n (%) | Patients with DLT [3, 6]: 0 n (%) | DLT: Blood creatinine increased [3, 7]: 1 (20.0) n (%) | DLT: Hyperkalemia [3, 7]: 0 n (%) | DLT: Hyperuricemia [3, 7]: 0 n (%) | DLT: Renal failure acute [3, 7]: 1 (20.0) n (%) | Patients with DLT [3, 7]: 2 (40.0) n (%) | DLT: Blood creatinine increased [3, 8]: 0 n (%) | DLT: Hyperkalemia [3, 8]: 0 n (%) | DLT: Hyperuricemia [3, 8]: 0 n (%) | DLT: Renal failure acute [3, 8]: 0 n (%) | Patients with DLT [3, 8]: 0 n (%) | DLT: Blood creatinine increased ([3]; cycle 1, Total, N = 37): 5 (13.5) n (%) | DLT: Hyperkalemia ([3]; cycle 1, Total, N = 37): 1 (2.7) n (%) | DLT: Hyperuricemia ([3]; cycle 1, Total, N = 37): 2 (5.4) n (%) | DLT: Renal failure acute ([3]; cycle 1, Total, N = 37): 1 (2.7) n (%) | Patients with DLT ([3]; cycle 1, Total, N = 37): 9 (24.3) n (%) | DLT: Blood creatinine increased [3, 9]: 0 n (%) | DLT: Hyperkalemia [3, 9]: 0 n (%) | DLT: Hyperuricemia [3, 9]: 0 n (%) | DLT: Renal failure acute [3, 9]: 0 n (%) | Patients with DLT [3, 9]: 0 n (%) | DLT: Blood creatinine increased [3, 10]: 0 n (%) | DLT: Hyperkalemia [3, 10]: 0 n (%) | DLT: Hyperuricemia [3, 10]: 0 n (%) | DLT: Renal failure acute [3, 10]: 0 n (%) | Patients with DLT [3, 10]: 0 n (%) | DLT: Blood creatinine increased [3, 11]: 0 n (%) | DLT: Hyperkalemia [3, 11]: 0 n (%) | DLT: Hyperuricemia [3, 11]: 0 n (%) | DLT: Renal failure acute [3, 11]: 0 n (%) | Patients with DLT [3, 11]: 0 n (%) | DLT: Blood creatinine increased [3, 12]: 0 n (%) | DLT: Hyperkalemia [3, 12]: 0 n (%) | DLT: Hyperuricemia [3, 12]: 1 (33.3) n (%) | DLT: Renal failure acute [3, 12]: 0 n (%) | Patients with DLT [3, 12]: 1 (33.3) n (%) | DLT: Blood creatinine increased [3, 13]: 1 (33.3) n (%) | DLT: Hyperkalemia [3, 13]: 1 (33.3) n (%) | DLT: Hyperuricemia [3, 13]: 1 (33.3) n (%) | DLT: Renal failure acute [3, 13]: 0 n (%) | Patients with DLT [3, 13]: 3 (100) n (%) | DLTs observed ([3]; first 3 tested doses (30, 60, 120 mg)): No DLTs | treatment discontinuation due to renal failure ([3]; most frequent adverse event resulting in discontinuation): 4 patients
